# Only some compounds are listed: those with a hit (about 7.9% of all), similar ones and a draw of the others.
# JNK3 blocker: inhibitors of human JNK3 kinase; P53779; purified JNK3 kinase activity, HTS; inhibition, % at 8 µM; hit rate 0.61% among 60,000; AID 746; in the data active = inhibition above about 17%;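 also: 0% = DMSO and 100% = reference inhibitor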
# SF-1 act: SF-1 (human) activation | Q13285 | CHO-K1 Gal4-SF-1 LBD luciferase reporter; % increase over DMSO SF-1-specific signal | activation, % at 10 µM | hit rate 1.9% among 65,000;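 active = activation above the mean activation of all tested compounds plus 3 SD, cut at about 50% in these data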
#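 Assay system: CHO-K1 cells co-transfected with Gal4 DBD–human SF-1 LBD, 5xGal4 luciferase reporter; doses: 10 µM only; incubation: 20 h compound exposure at 37 °C after 1 h cell settling; signal: luciferase light emission; evaluation: percent activation versus DMSO; repeats: one test per compound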
# RORa activator: activates the human nuclear receptor RORA. activation, % at 10 µM. hit rate 1.5% among 65,000. CHO-K1 Gal4-RORA LBD luciferase reporter, luminescence; percent increase over mock-subtracted basal signal. P35398;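 active = activation above the mean of all tested compounds plus 3 SD, cut at about 49% in these data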;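 also: 0% = DMSO-treated RORA cells and 100% = added signal equal to DMSO minus mock-transfected cells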
# HEK293 NFkB inh: lowers PMA/ionomycin-induced NF-kB signal in HEK293 cells. HEK-293 NF-kB luciferase reporter, luminescence. inhibition, % at 3 µM. hit rate 0.21% among 62,000. AID 465;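 active = inhibition above the mean of all tested compounds plus 3 SD, cut at about 40% in these data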;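 also: 0% = stimulated DMSO wells and 100% = 10 µM reference inhibitor 5653914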
#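 Timing: 1 h pretreatment, 16 h stimulation, 37 °C; system: HEK-293 cells with stable firefly luciferase reporter driven by four HIV NF-kB elements; doses: 3 µM once, 0.30% DMSO; measured by: luciferase luminescence; control set: DMSO and 10 µM reference inhibitor; repeats: single test; reagent: PMA plus ionomycin mix as NF-kB-activating stimulus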
# D1 mod: D1 dopamine receptor (human) allosteric modulation | P21728 | HEK293 D1, CRE-luciferase, dopamine EC30 potentiation; actives deviate in either direction | B-score at 10 µM | hit rate 5.9% among 58,000;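 active = luminescence count or its row- and column-corrected plate score outside the 99.7% band of the plate's sample wells, on either side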
# Target sequence (P21728 whole entry, looked up): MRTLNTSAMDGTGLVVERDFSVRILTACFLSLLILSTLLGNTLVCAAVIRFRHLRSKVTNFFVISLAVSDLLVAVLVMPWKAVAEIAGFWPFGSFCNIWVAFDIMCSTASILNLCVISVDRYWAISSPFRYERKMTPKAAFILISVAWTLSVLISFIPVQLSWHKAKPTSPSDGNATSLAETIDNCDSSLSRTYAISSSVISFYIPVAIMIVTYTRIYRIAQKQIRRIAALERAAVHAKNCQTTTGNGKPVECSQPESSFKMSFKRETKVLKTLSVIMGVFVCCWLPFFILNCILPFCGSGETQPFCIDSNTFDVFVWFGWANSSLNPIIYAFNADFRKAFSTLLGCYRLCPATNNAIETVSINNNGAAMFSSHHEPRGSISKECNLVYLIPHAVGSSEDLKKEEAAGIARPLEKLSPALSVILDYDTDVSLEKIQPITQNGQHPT
# An asterisk follows results filed as active; . = no result given.
SMILES,JNK3 blocker,SF-1 act,RORa activator,HEK293 NFkB inh,D1 mod
c1cncc(C2Nc3ccccc3-c3nc4ccccc4n32)c1 (stereo not given),.,38,58*,-21,1.3
CCOC(=O)C(CC)n1cnc2c(cnn2-c2ccc(Cl)cc2)c1=O (stereo not given),-1,18,12,-2,.
COc1ccc2[nH]c(=O)c(CN(Cc3ccccc3)Cc3nnnn3CC3CCCO3)cc2c1 (stereo not given),-2,57*,83*,-9,1.9
Cc1cc(Cl)c(S(=O)(=O)NC2CCCCC2)cc1OCC(=O)Nc1nncs1,2,-18,-4,17,-1.8
CCOC(=O)c1[nH]c2ccc(C)cc2c1N,-11,73*,12,.,.
O=C(Nc1nc(-c2cccs2)cs1)c1ccc(Cl)s1,6,34,68*,-1,-2.1
O=C(O)C1CCCCC1C(=O)NCCc1c[nH]c2ccccc12 (stereo not given),-7,-12,19,23,-5.1*
O=C(O)c1ccc(COc2c(F)c(F)c(F)c(F)c2F)o1,0,-5,-8,.,.
CC1CCC2(CC1)NC(=O)c1ccccc1O2 (stereo not given),-5,-11,3,4,-2.4*
Cc1onc(-c2c(F)cccc2Cl)c1C(=O)N1CCN(S(C)(=O)=O)CC1,3,16,-4,1,0.66
O=C(OCC(=O)N1CCCCCC1)c1cccs1,-7,55*,14,1,-1.8
COc1ccccc1C(=O)Nc1ccc(C(=O)O)cc1,-5,12,35,11,-1.1
CN(C)c1ccc(/C=N/n2ncc3ccccc32)cc1,.,1,47,-30,-3.4*
CCCCC(=O)Nc1ccc(C(=O)Nc2ccc3c(c2)OCO3)cc1,1,51*,60*,5,0.0035
CCOc1cc(-c2c(C#N)c(=O)[nH]c3c2c(C)nn3-c2ccc(F)cc2)ccc1O,-1,-15,-29,6,0.89
CC1=NC(Nc2nc(C)c3ccccc3n2)=NC(C)(C)C1,2,-22,-10,5,-4.1*
Cc1ccc(S(=O)(=O)Cn2nnnc2CN2CCCC3(CCCCC3)C2)cc1,0,16,2,13,.
O=C(CSc1nnc(-c2ccc3c(c2)OCCO3)o1)N1CCCC1,-4,50*,42,-12,-3.4
Cc1ccc(C(=O)Nc2c3c(nn2C(C)(C)C)CS(=O)(=O)C3)cc1C,.,-1,-7,6,-2.9*
COc1cccc(-c2nc(-c3ccc(NC(=O)c4cccnc4)cc3)no2)c1,-4,55*,51*,-13,0.14
CC1(C)Cc2c(c(-c3ccccc3Cl)[nH]c(=O)c2C#N)CO1,-4,0,-13,.,.
COc1nc(-c2ccccc2)ccc1-c1noc(-c2ccco2)n1,4,55*,29,-23,0.027
OCC(O)CN1CCN(c2ccccc2)CC1 (stereo not given),-3,-2,-20,.,-0.66
CCOC(=O)N1CCN(C(=O)CN(c2ccc(Cl)c(C(F)(F)F)c2)S(C)(=O)=O)CC1,.,10,-7,16,-0.43
CCOC(=O)c1c(C)c(C(=O)NCCCOC(C)C)c(C)n1C,-2,5,6,10,.
SMILES,JNK3 blocker,SF-1 act,RORa activator,HEK293 NFkB inh,D1 mod
CN(C1CCCCC1)S(=O)(=O)c1ccc(-n2cnnn2)cc1,-2,-26,-3,4,0.87
Cc1ccc(-c2cc3nc(C)cc(NCc4ccco4)n3n2)cc1,0,51*,59*,-23,-1.9
COCCn1c(=O)[nH]c2cc(C(=O)NCCN3CCN(c4cccc(Cl)c4)CC3)ccc2c1=O,.,-5,-14,24,-3.5*
CCOc1cccc(-c2nnc3sc(-c4cccs4)nn23)c1,-1,0,12,.,.
Cc1cc(NCCOCCO)n2ncc(-c3ccc(Cl)cc3)c2n1,-2,9,89*,-66,-2.1
CCc1nc(SCC(=O)N2CCCC2)c2ccccc2n1,10,-19,-1,22,0.77
CN1CCN(C(=O)c2cc3nc(-c4ccccc4)cc(C(F)(F)F)n3n2)CC1,-8,-10,-9,-3,-0.1
S=c1[nH]ncn1-c1ccccn1,-4,4,1,11,-0.014
c1ccc2c(c1)Cc1cc(CN3CCOCC3)ccc1-2,-5,28,68*,-20,-0.74
O=C(C1COc2ccccc2O1)N1CCc2ccccc21 (stereo not given),6,54*,30,6,0.046
CCC(CO)NCc1ccc2c(c1)n(C)c(=O)n2C (stereo not given),0,0,4,-4,-0.97
COc1cc(OC)c(C(=O)Nc2ncn[nH]2)cc1OC,-4,-9,-2,18,-0.069
CN1CCC(=C2c3ccccc3CC(=O)c3sccc32)CC1,3,1,-6,.,-6.8*
CN(C)c1nc(N)nc(-c2nc3ccccc3s2)n1,-2,54*,11,-57,0.8
C=CCn1c(SCc2ccccc2)nnc1-c1cccnc1,-7,17,-8,0,0.34
FC(F)(F)c1nc2nncn2c2c1CCCCC2,0,-19,7,17,-0.35
CCCCOc1ccc(NC(=O)C2CC=CCC2C(=O)O)cc1 (stereo not given),-5,6,-19,-10,-2.6*
COc1ccc(OCc2nnc(SC3CCOC3=O)n2-c2ccccc2)cc1 (stereo not given),3,2,-16,8,0.15
COC(=O)C1=C(C)OC(N)=C(C#N)C1c1cc(OC)c(OCC(N)=O)cc1Cl (stereo not given),0,-7,-11,6,.
Cc1cc(=O)[nH]c(SCc2cc(=O)n3nc(C)sc3n2)n1,-3,9,9,16,0.078
C=CCSC1=C(C#N)C(c2cccc(OC)c2)CC(=O)N1 (stereo not given),1,-10,-3,-5,-0.24
Cc1cccc(NC(=O)c2cc(-c3ccco3)nc3ccccc23)n1,-2,0,-12,18,-3.7*
Clc1ccc2nc(N3CCCCC3)sc2c1,2,65*,29,-48,0.23
CCOc1ccc(NC(=O)c2ccccc2O)cc1,2,-6,-8,-22,-4.7*
CC(=O)Nc1c(C#N)c(C(C)(C)C)cn1C,-3,1,5,18,0.033
COc1cccc(C(=O)NCc2nnc(SCC(=O)Nc3nccs3)n2-c2ccccc2)c1,-5,19,-3,5,-0.73
COc1cc(-c2nn3c(COc4ccccc4)nnc3s2)cc(OC)c1OC,5,12,11,.,.
Nn1c(Nc2ccccc2)nc2ccccc21,-15,42,50*,-7,-0.072
